Data taken from PMC5095872 (Chemmedchem, 2016).

Columns and labels:
[1] = Liver microsome stability, human; assay type: in vitro ADME; settings: human liver microsomes; well-stirred model
[2] = Liver microsome stability, mouse; assay type: in vitro ADME; settings: mouse liver microsomes; well-stirred model
[3] = Hepatocyte stability, rat; assay type: in vitro ADME; settings: rat hepatocytes; well-stirred model
[4] = Liver microsome stability, dog; assay type: in vitro ADME; settings: dog liver microsomes; well-stirred model
[5] = Caco-2 permeability assay; assay type: in vitro ADME; settings: human
[6] = Hepatocyte stability, dog; assay type: in vitro ADME; settings: dog hepatocytes; well-stirred model
Method in brief: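 Dog hepatocytes. Intrinsic clearance (CLint) was scaled to blood clearance with the well-stirred liver model: CLb = QH×CLint/(QH + CLint). Dog liver blood flow (QH) was 2.1 L h⁻¹ kg⁻¹.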

[7] = Hepatocyte stability, human; assay type: in vitro ADME; settings: human hepatocytes; well-stirred model
Method in brief: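 Human hepatocytes. Intrinsic clearance (CLint) was converted to blood clearance with the well-stirred hepatic model: CLb = QH×CLint/(QH + CLint). Human liver blood flow (QH) was 1.32 L h⁻¹ kg⁻¹.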

[8] = In vivo pharmacokinetics, dog; settings: female Beagle dog, 0.2 mg kg^−1 p.o.; Cmax,p.o./dose p.o.
[9] = Liver microsome stability, monkey; assay type: in vitro ADME; settings: monkey liver microsomes; well-stirred model
[10] = In vivo pharmacokinetics, rat; settings: male Wistar rat, 0.6 mg kg^−1 p.o.; Cmax,p.o./dose p.o.
[11] = Hepatocyte stability, monkey; assay type: in vitro ADME; settings: monkey hepatocytes; well-stirred model
[12] = Liver microsome stability, rat; assay type: in vitro ADME; settings: rat liver microsomes; well-stirred model

| LM stability CL b,LM [1] [L/h/kg] | LM stability CL b,LM [2] [L/h/kg] | Hep stability CL b,Hep [3] [L/h/kg] | LM stability CL b,LM [4] | Hep stability CL b,Hep [6] [L/h/kg] | SMILES | further results |
| --- | --- | --- | --- | --- | --- | --- |
| 1.2 | 4.0 | 3.7 | – | – | Cc1ccc2nc(C)cc(C(=O)Nc3c(C)nn(Cc4ccc(F)cc4)c3C)c2c1 [Compound 2] | – |
| – | 2.2 | 2.6 | – | – | Cc1c(NC(=O)c2cc(C(F)(F)F)nc3ccc(Br)cc23)c(C(F)(F)F)nn1Cc1ccc(F)cc1 [Compound 12] | – |
| 0.21 | 1.4 | 1.8 | 0.06 L/h/kg | 0.11 | Cc1c(NC(=O)c2cc(C(N)=O)nc3ccccc23)c(C(F)(F)F)nn1Cc1ccc(C#N)cc1 [Compound 13] | Papp A→B at 2 h, 2 µM [5]: 7.4 ×10⁻⁶ cm/s |
| – | 2.3 | 2.0 | – | – | Cc1ccc2nc(C(N)=O)cc(C(=O)Nc3c(C(F)(F)F)nn(Cc4ccc(C#N)cc4)c3C)c2c1 [Compound 17] | – |
| 0.32 | – | – | stable | 0.20 | Cc1c(NC(=O)c2cc(C(N)=O)nc3cc(F)ccc23)c(C(F)(F)F)nn1Cc1ccc(C#N)cc1 [Compound 19, N ^4 ‐[1‐(4‐Cyanobenzyl)‐5‐methyl‐3‐(trifluoromethyl)‐1H‐pyrazol‐4‐yl]‐7‐fluoroquinoline‐2,4‐dicarboxamide] | Hep stability CL b,Hep [7]: 0.37 L/h/kg; C max,norm,p.o. [8]: 0.93 kg L ^−1; LM stability CL b,LM [9]: 0.76 L/h/kg; C max,norm,p.o. [10]: 0.33 kg L ^−1 |
| 0.87 | – | – | – | – | Cc1c(NC(=O)c2cc(C(N)=O)nc3cc(F)ccc23)c(C(C)C)nn1Cc1ccc(C#N)cc1 [Compound 43] | – |
| 0.19 | 0.36 | 0.04 | 0.001 L/h/kg | 0.001 | Cc1c(NC(=O)c2cc(C(N)=O)nc3cc(F)ccc23)c(C(F)(F)F)nn1Cc1ccc(C#N)cn1 [Compound 54] | Hep stability CL b,Hep [7]: 0.03 L/h/kg; Hep stability CL b,Hep [11]: 0.32 L/h/kg; LM stability CL b,LM [9]: 0.40 L/h/kg; LM stability CL b,LM [12]: 0.37 L/h/kg |
| 0.53 | – | 1.2 | – | – | Cc1c(NC(=O)c2cc(C(N)=O)nc3cc(F)ccc23)c(C(F)(F)F)nn1Cc1cnc(C#N)cn1 [Compound 57] | – |
| 0.22 | – | 0.89 | – | – | Cc1c(NC(=O)c2cc(C(N)=O)nc3cc(F)ccc23)c(C(F)(F)F)nn1Cc1ncc(C#N)cn1 [Compound 58] | – |
